Reference: ChEMBL document CHEMBL1141199, “N-benzylisatin sulfonamide analogues as potent caspase-3 inhibitors: synthesis, in vitro activity, and molecular modeling studies” (J Med Chem, 2005)

Tests used:
[1] = molecular target: T1, Caspase-7 (Homo sapiens, UniProt P55210); assay: Inhibitory activity against caspase 7 using Ac-DEVD-AMC substrate
T1 sequence (P55210 whole entry): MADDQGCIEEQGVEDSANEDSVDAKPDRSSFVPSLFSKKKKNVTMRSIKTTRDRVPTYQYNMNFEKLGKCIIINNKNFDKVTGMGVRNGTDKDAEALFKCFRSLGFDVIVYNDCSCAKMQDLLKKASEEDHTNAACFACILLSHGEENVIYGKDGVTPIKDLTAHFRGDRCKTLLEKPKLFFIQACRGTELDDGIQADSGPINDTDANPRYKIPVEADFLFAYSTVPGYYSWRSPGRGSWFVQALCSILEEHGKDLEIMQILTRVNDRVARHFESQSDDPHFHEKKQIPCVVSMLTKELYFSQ
Summary of the method: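 Substrate solution held a further 10 mM 2-mercaptoethanol for full activation. Enzyme was used at a linear-range level. DMSO inhibitor dilutions (5% final) were preincubated 30 min on ice, then run 1–2 h at 37 °C. AMC read at 355/460 nm. Duplicates; IC50 is the mean of three runs.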

[2] = molecular target: T2, Caspase-1 (Homo sapiens, UniProt P29466); assay: Inhibitory activity against caspase 1 using Ac-YVAD-AMC substrate
T2 sequence (P29466 whole entry): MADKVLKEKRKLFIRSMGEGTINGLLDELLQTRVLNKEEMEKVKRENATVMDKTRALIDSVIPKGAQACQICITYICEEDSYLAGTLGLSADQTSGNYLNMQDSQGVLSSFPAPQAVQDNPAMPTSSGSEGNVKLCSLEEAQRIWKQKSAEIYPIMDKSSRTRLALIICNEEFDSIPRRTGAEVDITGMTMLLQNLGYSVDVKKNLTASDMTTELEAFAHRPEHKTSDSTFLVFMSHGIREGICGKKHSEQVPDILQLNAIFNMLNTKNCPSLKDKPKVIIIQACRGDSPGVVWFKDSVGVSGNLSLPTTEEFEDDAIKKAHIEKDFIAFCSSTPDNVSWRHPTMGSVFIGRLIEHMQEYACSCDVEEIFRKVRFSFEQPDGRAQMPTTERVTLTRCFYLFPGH
Summary of the method: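 Substrate solution carried an extra 10 mM 2-mercaptoethanol. Inhibitors in DMSO were preincubated 30 min on ice, then run 1–2 h at 37 °C. AMC was read at ex 355/em 460 nm. Duplicates; IC50 is the mean of three experiments.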

[3] = molecular target: Caspase-8 (Homo sapiens, UniProt Q14790); assay: Inhibitory activity against caspase 8 using Ac-IETD-AMC substrate
Summary of the method: (§1)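 Substrates at 10 µM: Ac-DEVD-AMC (caspase-3), Ac-VEID-AMC (caspase-6), Ac-IETD-AMC (caspase-8). Serially diluted inhibitors were preincubated 30 min on ice, then run 1–2 h at 37 °C in 5% final DMSO. AMC fluorescence ex 355/em 460 nm. Duplicates; IC50 averaged over three experiments.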

[4] = molecular target: T3, Caspase-6 (Homo sapiens, UniProt P55212); assay: Inhibitory activity against caspase 6 using Ac-VEID-AMC substrate; summary of the method: as §1
T3 sequence (P55212 whole entry): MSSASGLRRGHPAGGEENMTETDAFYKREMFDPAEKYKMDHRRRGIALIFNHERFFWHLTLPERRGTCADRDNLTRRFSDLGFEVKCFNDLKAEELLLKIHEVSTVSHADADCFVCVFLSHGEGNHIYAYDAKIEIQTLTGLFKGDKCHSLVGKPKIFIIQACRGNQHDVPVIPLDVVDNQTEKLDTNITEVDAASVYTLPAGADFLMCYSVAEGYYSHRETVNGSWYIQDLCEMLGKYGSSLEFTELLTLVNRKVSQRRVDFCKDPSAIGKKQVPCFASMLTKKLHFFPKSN

[5] = molecular target: T4, Caspase-3 (Homo sapiens, UniProt P42574); assay: Inhibitory activity against caspase 3 using Ac-DEVD-AMC substrate; summary of the method: as §1
T4 sequence (P42574 whole entry): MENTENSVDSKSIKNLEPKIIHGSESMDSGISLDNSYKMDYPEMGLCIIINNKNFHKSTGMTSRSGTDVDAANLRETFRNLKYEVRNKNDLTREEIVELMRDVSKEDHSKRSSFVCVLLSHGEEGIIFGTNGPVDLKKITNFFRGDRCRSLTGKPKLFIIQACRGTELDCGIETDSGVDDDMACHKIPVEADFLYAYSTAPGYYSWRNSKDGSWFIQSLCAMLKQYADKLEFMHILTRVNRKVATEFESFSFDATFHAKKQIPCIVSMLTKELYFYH

Caspase-8, sequence (Q14790 217-374 limits assumed): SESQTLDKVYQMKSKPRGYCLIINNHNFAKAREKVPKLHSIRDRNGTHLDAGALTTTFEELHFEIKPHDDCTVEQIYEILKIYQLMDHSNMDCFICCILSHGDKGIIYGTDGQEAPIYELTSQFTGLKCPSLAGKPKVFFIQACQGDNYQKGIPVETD
Caspase-8, sequence (Q14790 385-479 limits assumed): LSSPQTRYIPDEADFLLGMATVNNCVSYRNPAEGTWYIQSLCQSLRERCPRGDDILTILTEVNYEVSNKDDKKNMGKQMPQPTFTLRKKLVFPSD

SMILES | IC50 [1] [µM] | IC50 [2] [µM] | IC50 [3] [µM] | IC50 [4] [µM] | IC50 [5] [µM]
O=C1Nc2ccc(S(=O)(=O)N3CCC[C@H]3COc3ccncc3)cc2C1=O | 0.142 | > 5 | > 50 | > 5 | 0.0204
O=C1C(=O)N(Cc2cccc(F)n2)c2ccc(S(=O)(=O)N3CCC[C@H]3COc3ccccc3)cc21 |  | > 50 | > 50 | > 5 | 
O=C1C(=O)N(Cc2ccccc2)c2ccc(S(=O)(=O)N3CCC[C@H]3COc3cccnc3)cc21 | 0.0141 | > 10 | > 50 | > 5 | 0.0052
CN1C(=O)C(=O)c2cc(S(=O)(=O)N3CCC[C@H]3COc3ccccc3)ccc21 | 0.31 | > 20 | > 50 | > 5 | 0.119
CN1C(=O)C(=O)c2cc(S(=O)(=O)N3CCC[C@H]3COc3cccnc3)ccc21 | 0.0949 | > 10 | > 50 | > 5 | 0.0233
O=C1C(=O)N(Cc2ccnc(F)c2)c2ccc(S(=O)(=O)N3CCC[C@H]3COc3ccccc3)cc21 |  | > 50 | > 50 | > 5 | 
CC(=O)Oc1ccc(CN2C(=O)C(=O)c3cc(S(=O)(=O)N4CCC[C@H]4COc4ccccc4)ccc32)cc1 | 0.0348 | > 50 | > 50 | > 5 | 0.012
COc1ccc(CN2C(=O)C(=O)c3cc(S(=O)(=O)N4CCC[C@H]4COc4cccnc4)ccc32)cc1 | 0.0151 | > 10 | > 50 | > 5 | 0.0039
COc1ccc(CN2C(=O)C(=O)c3cc(S(=O)(=O)N4CCC[C@H]4COc4ccccc4)ccc32)cc1 | 0.0218 | > 10 | > 50 | > 5 | 0.0145
O=C1C(=O)N(Cc2ccc(O)cc2)c2ccc(S(=O)(=O)N3CCC[C@H]3COc3ccccc3)cc21 |  | > 5 | > 50 | > 5 | 
O=C1C(=O)N(Cc2ccccc2)c2ccc(S(=O)(=O)N3CC[C@H]3COc3ccccc3)cc21 |  | > 10 | > 50 | > 5 | 
O=C1C(=O)N(Cc2ccc(F)cc2)c2ccc(S(=O)(=O)N3CCC[C@H]3COc3ccccc3)cc21 | 0.023 | > 50 | > 50 | > 5 | 0.0121
O=C1C(=O)N(Cc2ccccc2)c2ccc(S(=O)(=O)N3CCC[C@H]3COc3ccccc3)cc21 |  | > 10 | > 50 | > 5 | 
COc1ccc(CN2C(=O)C(=O)c3cc(S(=O)(=O)N4CC[C@H]4COc4ccccc4)ccc32)cc1 |  | > 50 | > 50 | > 5 | 
O=C1C(=O)N(Cc2ccc(F)cc2)c2ccc(S(=O)(=O)N3CCC[C@H]3COc3cccnc3)cc21 | 0.0151 | > 10 | > 50 | > 5 | 0.0084
O=C1C(=O)N(Cc2ccccc2F)c2ccc(S(=O)(=O)N3CC[C@H]3COc3ccccc3)cc21 |  | > 10 | > 50 | > 5 | 
CSc1ccc(CN2C(=O)C(=O)c3cc(S(=O)(=O)N4CCC[C@H]4COc4ccccc4)ccc32)cc1 | 0.041 | > 50 | > 50 | > 5 | 0.0124
O=C1C(=O)N(Cc2ccnc(F)c2)c2ccc(S(=O)(=O)N3CC[C@H]3COc3ccccc3)cc21 |  | > 50 | > 50 | > 5 | 
CSc1ccc(CN2C(=O)C(=O)c3cc(S(=O)(=O)N4CC[C@H]4COc4ccccc4)ccc32)cc1 |  | > 50 | > 50 | > 5 | 
O=C1C(=O)N(Cc2ccc(F)nc2)c2ccc(S(=O)(=O)N3CCC[C@H]3COc3ccccc3)cc21 |  | > 50 | > 50 | > 5 | 
O=C1C(=O)N(Cc2ccc(F)cc2)c2ccc(S(=O)(=O)N3CC[C@H]3COc3ccccc3)cc21 |  | > 10 | > 50 | > 5 | 
CSc1ccc(CN2C(=O)C(=O)c3cc(S(=O)(=O)N4CCC[C@H]4COc4cccnc4)ccc32)cc1 | 0.0233 | > 50 | > 50 | > 5 | 0.0044
O=C1C(=O)N(Cc2ccc(F)nc2)c2ccc(S(=O)(=O)N3CC[C@H]3COc3ccccc3)cc21 |  | > 50 | > 50 | > 5 | 
O=C1Nc2ccc(S(=O)(=O)N3CCC[C@H]3COc3cccnc3)cc2C1=O | 0.215 | > 5 | > 50 | > 5 | 0.0583
O=C1Nc2ccc(S(=O)(=O)N3CC[C@H]3COc3ccccc3)cc2C1=O |  | > 10 | > 50 | > 5 | 
CN1C(=O)C(=O)c2cc(S(=O)(=O)N3CC[C@H]3COc3ccccc3)ccc21 |  | > 10 | > 50 | > 5 | 
O=C1C(=O)N(Cc2cccc(F)n2)c2ccc(S(=O)(=O)N3CC[C@H]3COc3ccccc3)cc21 |  | > 10 | > 50 | > 5 | 
O=C1Nc2ccc(S(=O)(=O)N3CCC[C@H]3COc3ccccc3)cc2C1=O |  | > 10 | > 50 | > 5 | 
